Results on 1 compound are retold here after ChEMBL document CHEMBL4145582, “Cytotoxic and Antibacterial Eremophilane Sesquiterpenes from the Marine-Derived Fungus Cochliobolus lunatus SCSIO41401” (J Nat Prod, 2018).

Common to all, as to format: functional
Assay [1] relates to ACHN. Briefly: Induction of apoptosis in human ACHN cells assessed as early apoptotic cells at 1 uM after 24 hrs by Annexin V-FITC/propidium iodide staining based flow cytometric method (reference value: 0%). In outline: (§1)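 ACHN cells are treated at 1, 2 and 4 μM for 24, 48 and 72 h. Cells are then double-stained with annexin V-FITC and propidium iodide and analysed by flow cytometry. Early apoptotic, late apoptotic, necrotic and viable fractions are quantified.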

Assay [2] concerns ACHN. Briefly: Induction of apoptosis in human ACHN cells assessed as necrotic cells at 1 uM after 48 hrs by Annexin V-FITC/propidium iodide staining based flow cytometric method (reference value: 0%). In outline:
as §1

Assay [3] concerns ACHN. Briefly: Induction of apoptosis in human ACHN cells assessed as early apoptotic cells at 1 uM after 72 hrs by Annexin V-FITC/propidium iodide staining based flow cytometric method (reference value: 0%). In outline:
as §1

For assay [4], the system named is ACHN. Briefly: Induction of apoptosis in human ACHN cells assessed as late apoptotic cells at 2 uM after 24 hrs by Annexin V-FITC/propidium iodide staining based flow cytometric method (reference value: 0%). In outline: as §1
Assay [5] relates to ACHN. The experiment in a line: Induction of apoptosis in human ACHN cells assessed as necrotic cells at 4 uM after 72 hrs by Annexin V-FITC/propidium iodide staining based flow cytometric method (reference value: 0%). In outline:
as §1

The subject of assay [6] is ACHN. The experiment in a line: Induction of apoptosis in human ACHN cells assessed as late apoptotic cells at 4 uM after 24 hrs by Annexin V-FITC/propidium iodide staining based flow cytometric method (reference value: 0%). The essentials:
as §1

For assay [7], the system named is ACHN. Briefly: Induction of apoptosis in human ACHN cells assessed as viable cells at 4 uM after 24 hrs by Annexin V-FITC/propidium iodide staining based flow cytometric method (reference value: 100%). The note with it: read-out: Activity. The essentials: as §1
Another assay relates to Staphylococcus aureus. Briefly: Antimicrobial activity against Staphylococcus aureus subsp. aureus Rosenbach ATCC 25923 after 24 hrs by serial dilution method. Conditions: Rosenbach ATCC 25923, 24 h. The essentials:
(§2)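 Serial broth dilution in 96-well microtiter plates. Compounds and controls are dissolved in DMSO as stock. Bacteria are grown overnight at 37 °C, then diluted to 10^6 cfu/mL. E. coli and S. aureus are grown in Luria–Bertani broth. P. multocida and E. rhusiopathiae are grown in trypticase soy broth with 10% calf serum. Plates are incubated at 37 °C for 24 h and read at 630 nm.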

Assay [8] has as its system ACHN. The experiment in a line: Induction of apoptosis in human ACHN cells assessed as necrotic cells at 1 uM after 24 hrs by Annexin V-FITC/propidium iodide staining based flow cytometric method (reference value: 0%). The essentials:
as §1

In another assay the test system is Pasteurella multocida. The experiment in a line: Antimicrobial activity against Pasteurella multocida subsp. multocida ATCC 43137 after 24 hrs by serial dilution method. Conditions: ATCC 43137, 24 h. In outline:
as §2

Assay [9] deals with ACHN. The experiment in a line: Induction of apoptosis in human ACHN cells assessed as early apoptotic cells at 4 uM after 72 hrs by Annexin V-FITC/propidium iodide staining based flow cytometric method (reference value: 0%). The essentials: as §1
Assay [10] relates to ACHN. The experiment in a line: Induction of apoptosis in human ACHN cells assessed as late apoptotic cells at 1 uM after 48 hrs by Annexin V-FITC/propidium iodide staining based flow cytometric method (reference value: 0%). The essentials: as §1
In assay [11] the test system is ACHN. The experiment in a line: Induction of apoptosis in human ACHN cells assessed as early apoptotic cells at 2 uM after 24 hrs by Annexin V-FITC/propidium iodide staining based flow cytometric method (reference value: 0%). In outline:
as §1

Molecules are shown by their SMILES.

As to `C=C(/C=N/O)[C@]1(OC)C[C@@]2(C)C(=CC1=O)C=C[C@H](OC(=O)/C=C/C(C)=C/[C@@H](C)CC)[C@@H]2C`, the Activity in the assay on ACHN [1] worked out at 0.6%; with ACHN [2], 6%; in the assay with ACHN [3], 1.8%; in the assay on ACHN [4] it was 0.7%; in the assay with ACHN [5], 0.8%; in the assay with ACHN [6], 1.1%. The Activity turned out to be 5.5% in the assay with ACHN [8], 83.8% in the assay on ACHN [9], 1.2% in the assay with ACHN [10] and 0.8% in the assay on ACHN [11]. For the same compound, in the assay with ACHN [7], the viability at 4 µM was 76%. Also, the MIC against Staphylococcus aureus and in the assay on Pasteurella multocida was more than 100 µg/mL each time.
